Measurements from ChEMBL document CHEMBL1123760, “Synthesis and oral antifungal activity of novel azolylpropanolones and related compounds” (1987).
In brackets after ≈: the same amount, converted by molar mass.

Key:
Format in all cases: functional
Trichophyton benhamiae = experiment: In vitro antifungal activity against Trichophyton asteroides; settings: Trichophyton benhamiae; read-out: MIC
Outline: (§1)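 Broth microdilution MIC in Sabouraud's glucose broth; final inocula 1 × 10^5 cells/mL (yeast) or 1 × 10^5 conidia/mL (mold and dermatophyte).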

Candida albicans [1] = experiment: Minimum effective concentration for inhibition of pseudomycelium formation in Candida albicans; settings: Candida albicans; read-out: MEC
Outline: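 C. albicans KE-2 (clinical isolate) at a final 1 × 10^6 yeast cells/mL in EMEM with 20% calf serum; compounds diluted by the same microtiter system as for MICs. After incubation, wells were Giemsa-stained (5% in phosphate buffer) and read by microscope. MEC is the lowest concentration preventing typical pseudomycelium formation.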

Aspergillus fumigatus = experiment: In vitro antifungal activity against Aspergillus fumigatus; settings: Aspergillus fumigatus; read-out: MIC; outline: as §1
Candida albicans [2] = experiment: In vitro antifungal activity against Candida albicans; settings: Candida albicans; read-out: MIC; outline: as §1

Structure (SMILES) | MIC (Trichophyton benhamiae) | minimal effective concentration (Candida albicans [1]) | MIC (Aspergillus fumigatus) | MIC (Candida albicans [2])
Clc1ccc([C@H]2OCO[C@]2(Cn2cncn2)c2ccccc2)c(Cl)c1 | 0.2 µg/mL (≈ 0.532 µM) | 0.63 µg/mL | 12.5 µg/mL (≈ 33.2 µM) | > 100 µg/mL
O=S1O[C@H](c2ccccc2)[C@@](Cn2cncn2)(c2ccc(Cl)cc2Cl)O1 (some centres not stated) | 0.1 µg/mL (≈ 0.244 µM) | 0.04 µg/mL | 50 µg/mL (≈ 122 µM) | > 100 µg/mL
Cc1ccc([C@H]2OC(=O)O[C@]2(Cn2cncn2)c2ccc(C)cc2)cc1 | 3.1 µg/mL (≈ 8.87 µM) | 1.25 µg/mL | > 100 µg/mL | > 100 µg/mL
O=C(c1ccccn1)C(O)(Cn1cncn1)c1ccccn1 (configuration not stated) | > 100 µg/mL | > 20 µg/mL | > 100 µg/mL | > 100 µg/mL
O=C1O[C@H](c2ccc(F)cc2)[C@@](Cn2ccnc2)(c2ccc(Cl)cc2Cl)O1 | 0.2 µg/mL (≈ 0.491 µM) | 0.16 µg/mL | 50 µg/mL (≈ 123 µM) | 100 µg/mL (≈ 246 µM)
Cc1ccc([C@H]2OC(=O)O[C@]2(Cn2cncn2)c2ccccc2Cl)cc1 | 3.1 µg/mL (≈ 8.38 µM) | 0.63 µg/mL | > 100 µg/mL | > 100 µg/mL
COc1ccc(C(=O)C(O)(Cn2cnnc2)c2ccc(OC)cc2)cc1 (configuration not stated) | 50 µg/mL (≈ 141 µM) | 2.5 µg/mL | > 100 µg/mL | > 100 µg/mL
OC(Cc1ccc(Cl)cc1)(c1ccccc1)C(O)(Cn1cncn1)c1ccc(Cl)cc1Cl (configuration not stated) | 50 µg/mL (≈ 102 µM) | 20 µg/mL | > 100 µg/mL | > 100 µg/mL
O=C(c1ccc(F)cc1)C(O)(Cn1cncn1)c1ccc(Cl)cc1 (configuration not stated) | 0.8 µg/mL (≈ 2.31 µM) | 1.25 µg/mL | > 100 µg/mL | 100 µg/mL (≈ 289 µM)
CC(C)C(C)(O)C(O)(Cn1cncn1)c1ccccc1 (configuration not stated) | 6.3 µg/mL (≈ 22.9 µM) | 10 µg/mL | > 100 µg/mL | > 100 µg/mL
CC(C)C(O)(Cn1cncn1)C(O)(c1ccc(Cl)cc1)c1ccc(Cl)cc1 (configuration not stated) | 6.3 µg/mL (≈ 15.5 µM) | > 20 µg/mL | > 100 µg/mL | > 100 µg/mL
CC(C)C(=O)C(O)(Cn1cnnc1)c1ccc(Cl)cc1Cl (configuration not stated) | 50 µg/mL (≈ 152 µM) | 2.5 µg/mL | > 100 µg/mL | > 100 µg/mL
O=C(c1ccc(Cl)cc1Cl)C(O)(Cn1cnnc1)c1ccc(Cl)cc1 (configuration not stated) | > 100 µg/mL | > 20 µg/mL | > 100 µg/mL | > 100 µg/mL
OC(c1ccc(F)cc1)C(O)(Cn1cncn1)c1ccc(F)cc1 (configuration not stated) | 1.6 µg/mL (≈ 4.83 µM) | 10 µg/mL | > 100 µg/mL | > 100 µg/mL
CC(C)C(O)(Cn1cncn1)C(C)(O)c1ccc(Cl)cc1 (configuration not stated) | 1.6 µg/mL (≈ 5.16 µM) | 5 µg/mL | 50 µg/mL (≈ 161 µM) | > 100 µg/mL
CC(C)CC(O)(Cn1cncn1)C(=O)c1ccc(Cl)cc1 (configuration not stated) | 0.8 µg/mL (≈ 2.6 µM) | 0.31 µg/mL | > 100 µg/mL | > 100 µg/mL
CC(C)[C@H]1OCO[C@@]1(Cn1cncn1)c1ccc(Cl)cc1 | 0.4 µg/mL (≈ 1.3 µM) | 0.04 µg/mL | 100 µg/mL (≈ 325 µM) | > 100 µg/mL
CC(C)[C@H]1OS(=O)O[C@@]1(Cn1cncn1)c1ccc(Cl)cc1 (some centres not stated) | 0.4 µg/mL (≈ 1.17 µM) | 0.16 µg/mL | > 100 µg/mL | > 100 µg/mL
O=S1O[C@H](c2ccc(Cl)cc2)[C@](Cn2cncn2)(c2ccc(Cl)cc2Cl)O1 (some centres not stated) | 0.1 µg/mL (≈ 0.225 µM) | 0.02 µg/mL | > 100 µg/mL | > 100 µg/mL
O=S1O[C@H](c2ccccc2)[C@](Cn2cncn2)(c2ccc(Cl)cc2Cl)O1 (some centres not stated) | 0.1 µg/mL (≈ 0.244 µM) | 0.08 µg/mL | > 100 µg/mL | > 100 µg/mL
OC(c1ccc(Cl)cc1)C(O)(Cn1ccnc1)c1ccc(Cl)cc1 (configuration not stated) | 50 µg/mL (≈ 138 µM) | > 20 µg/mL | > 100 µg/mL | > 100 µg/mL
O=C(c1ccccc1)C(O)(Cn1cnnc1)c1ccccc1 (configuration not stated) | > 100 µg/mL | > 20 µg/mL | > 100 µg/mL | > 100 µg/mL

Structure (SMILES) | MIC (Trichophyton benhamiae) | minimal effective concentration (Candida albicans [1]) | MIC (Aspergillus fumigatus) | MIC (Candida albicans [2])
O=C1O[C@H](c2cccc(Cl)c2)[C@@](Cn2cncn2)(c2cccc(Cl)c2)O1 | 6.3 µg/mL (≈ 16.1 µM) | > 20 µg/mL | > 100 µg/mL | 100 µg/mL (≈ 256 µM)
O=C1O[C@H](c2ccccc2)[C@@](Cn2cncn2)(c2ccccc2Cl)O1 | 6.3 µg/mL (≈ 17.7 µM) | 0.31 µg/mL | > 100 µg/mL | > 100 µg/mL
Fc1ccc([C@H]2OCO[C@]2(Cn2cncn2)c2ccc(Cl)cc2)cc1 | 0.2 µg/mL (≈ 0.556 µM) | 0.63 µg/mL | > 100 µg/mL | > 100 µg/mL
CC(C)[C@H]1OC(=O)O[C@]1(Cn1cncn1)c1ccc(Cl)cc1 | 1.6 µg/mL (≈ 4.97 µM) | 0.31 µg/mL | > 100 µg/mL | > 100 µg/mL
CCCC(O)C(O)(Cn1cncn1)c1ccc(Cl)cc1Cl (configuration not stated) | 0.1 µg/mL (≈ 0.303 µM) | 0.04 µg/mL | 50 µg/mL (≈ 151 µM) | > 100 µg/mL
Cc1ccc(C(O)C(O)(Cn2cncn2)c2ccc(C)cc2)cc1 (configuration not stated) | 1.6 µg/mL (≈ 4.95 µM) | 2.5 µg/mL | > 100 µg/mL | > 100 µg/mL
OC(c1cccc(Cl)c1)C(O)(Cn1cncn1)c1cccc(Cl)c1 (configuration not stated) | 3.1 µg/mL (≈ 8.51 µM) | > 20 µg/mL | > 100 µg/mL | > 100 µg/mL
O=C(c1ccco1)C(O)(Cn1cncn1)c1ccco1 (configuration not stated) | 100 µg/mL (≈ 366 µM) | > 20 µg/mL | > 100 µg/mL | > 100 µg/mL
CCCC(=O)C(O)(Cn1cncn1)c1ccccc1Cl (configuration not stated) | 0.8 µg/mL (≈ 2.72 µM) | 0.04 µg/mL | 100 µg/mL (≈ 340 µM) | > 100 µg/mL
CC(C)C(O)C(O)(Cn1cncn1)c1ccc(Cl)cc1Cl (configuration not stated) | 0.1 µg/mL (≈ 0.303 µM) | 0.04 µg/mL | 50 µg/mL (≈ 151 µM) | > 100 µg/mL
CCCCC(O)(Cn1cncn1)C(=O)c1ccc(Cl)cc1Cl (configuration not stated) | 0.1 µg/mL (≈ 0.292 µM) | 0.31 µg/mL | 50 µg/mL (≈ 146 µM) | 100 µg/mL (≈ 292 µM)
CCC(O)(Cn1cncn1)C(=O)c1ccc(Cl)cc1Cl (configuration not stated) | 1.6 µg/mL (≈ 5.09 µM) | 20 µg/mL | > 100 µg/mL | > 100 µg/mL
CCCC[C@H]1OC(=O)O[C@]1(Cn1cncn1)c1ccc(Cl)cc1Cl | 0.2 µg/mL (≈ 0.54 µM) | 0.63 µg/mL | > 100 µg/mL | > 100 µg/mL
CCC[C@H]1OC(=O)O[C@]1(Cn1cncn1)c1ccc(Cl)cc1Cl | 1.6 µg/mL (≈ 4.49 µM) | 0.16 µg/mL | > 100 µg/mL | 100 µg/mL (≈ 281 µM)
O=C(c1ccc(F)cc1)C(O)(Cn1cnnc1)c1ccc(Cl)cc1Cl (configuration not stated) | > 100 µg/mL | > 20 µg/mL | > 100 µg/mL | > 100 µg/mL
O=C(c1ccc(F)cc1)C(O)(Cn1cnnc1)c1ccc(F)cc1 (configuration not stated) | > 100 µg/mL | > 20 µg/mL | > 100 µg/mL | > 100 µg/mL
CC(C)[C@H]1OS(=O)O[C@]1(Cn1cncn1)c1ccc(Cl)cc1 (some centres not stated) | 0.4 µg/mL (≈ 1.17 µM) | 0.16 µg/mL | > 100 µg/mL | > 100 µg/mL
O=C(c1cccs1)C(O)(Cn1ccnc1)c1ccc(Cl)cc1 (configuration not stated) | 0.8 µg/mL (≈ 2.4 µM) | 5 µg/mL | > 100 µg/mL | > 100 µg/mL
CC(O)(c1ccc(Cl)cc1)C(O)(Cn1ccnc1)c1ccc(Cl)cc1 (configuration not stated) | 0.8 µg/mL (≈ 2.12 µM) | 1.25 µg/mL | > 100 µg/mL | > 100 µg/mL
Clc1ccc([C@@]2(Cn3cncn3)OCO[C@@H]2c2ccccc2)c(Cl)c1 | 0.2 µg/mL (≈ 0.532 µM) | 0.08 µg/mL | 12.5 µg/mL (≈ 33.2 µM) | > 100 µg/mL
CC(O)(c1ccc(F)cc1)C(O)(Cn1ccnc1)c1ccc(Cl)cc1 (configuration not stated) | 0.4 µg/mL (≈ 1.11 µM) | 2.5 µg/mL | > 100 µg/mL | > 100 µg/mL
